Starred links: 1 amine or outer side, 2 acyl side, 3 side chain; linkers in the order of their positions; H or OH if unused. Positions of bridges follow the written chain, without caps; N, C: chain ends. Non-standard residues stand in square brackets, D forms with d. Residues, ends and D or L forms follow the SMILES beside them. Chains are numbered I, II in the order given. X1 = O=C([C@@H](CC[*:3])N[*:1])[*:2]; CH2 = C([*:1])[*:2]
Legend:
[1] = biological target: T1, Human immunodeficiency virus type 1 integrase (Human immunodeficiency virus 1, UniProt Q7ZJM1); assay: In vitro inhibitory activity against HIV-1 integrase enzyme strand transfer process
How it was run: (§1)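 HIV-1 integrase (500 nM) pre-incubated with peptides for 20 min at room temperature in 50 mM MOPS pH 7.2, 7.5 mM NaCl, 7.5 mM MnCl2, 5% glycerol. The 3'-processing and strand-transfer reactions were then run by an earlier published method with these changes. IC50 values were reported for each step.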

[2] = biological target: T1, Human immunodeficiency virus type 1 integrase; assay: In vitro inhibitory activity against HIV-1 integrase enzyme 3'-end processing; how it was run: as §1

T1 sequence (Q7ZJM1 whole entry): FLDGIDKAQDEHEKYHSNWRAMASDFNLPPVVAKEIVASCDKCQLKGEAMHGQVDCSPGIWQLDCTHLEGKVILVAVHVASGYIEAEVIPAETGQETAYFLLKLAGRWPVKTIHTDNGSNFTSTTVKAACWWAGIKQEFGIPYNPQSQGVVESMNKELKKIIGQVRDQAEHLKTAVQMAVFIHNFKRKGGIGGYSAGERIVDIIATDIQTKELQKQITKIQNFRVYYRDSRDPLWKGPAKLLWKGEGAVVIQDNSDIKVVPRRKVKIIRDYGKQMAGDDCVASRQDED

Compound | IC50 [1] [µM] | IC50 [2] [µM]
H-HCKFWW-NH2 | 90 | 102
NCCCC[C@H](NC(=O)[C@H](CSC[C@H](NC(=O)[C@@H](N)Cc1c[nH]cn1)C(=O)N[C@@H](CCCCN)C(=O)N[C@@H](Cc1ccccc1)C(=O)N[C@@H](Cc1c[nH]c2ccccc12)C(=O)N[C@@H](Cc1c[nH]c2ccccc12)C(N)=O)NC(=O)[C@@H](N)Cc1c[nH]cn1)C(=O)N[C@@H](Cc1ccccc1)C(=O)N[C@@H](Cc1c[nH]c2ccccc12)C(=O)N[C@@H](Cc1c[nH]c2ccccc12)C(N)=O | 19 | 67
NCCCC[C@H](NC(=O)[C@H](CSCC[C@@H](NC(=O)[C@@H](N)Cc1c[nH]cn1)C(=O)N[C@@H](CCCCN)C(=O)N[C@@H](Cc1ccccc1)C(=O)N[C@@H](Cc1c[nH]c2ccccc12)C(=O)N[C@@H](Cc1c[nH]c2ccccc12)C(N)=O)NC(=O)[C@@H](N)Cc1c[nH]cn1)C(=O)N[C@@H](Cc1ccccc1)C(=O)N[C@@H](Cc1c[nH]c2ccccc12)C(=O)N[C@@H](Cc1c[nH]c2ccccc12)C(N)=O (I: H-H[X1]KFWW-NH2 / II: H-HCKFWW-NH2; thioether I:2-II:2) | 87 | 77
NCCCC[C@H](NC(=O)[C@H](CSSC[C@H](NC(=O)[C@@H](N)Cc1c[nH]cn1)C(=O)N[C@@H](CCCCN)C(=O)N[C@@H](Cc1ccccc1)C(=O)N[C@@H](Cc1c[nH]c2ccccc12)C(=O)N[C@@H](Cc1c[nH]c2ccccc12)C(N)=O)NC(=O)[C@@H](N)Cc1c[nH]cn1)C(=O)N[C@@H](Cc1ccccc1)C(=O)N[C@@H](Cc1c[nH]c2ccccc12)C(=O)N[C@@H](Cc1c[nH]c2ccccc12)C(N)=O (I: H-HCKFWW-NH2 / II: H-HCKFWW-NH2; disulfide I:2-II:2) | 58 | 81

Now from value to compound:

IC50 [1] [µM] | IC50 [2] [µM] | Compound
63 | 59 | NCCCC[C@H](NC(=O)[C@@H](CCSCC[C@@H](NC(=O)[C@@H](N)Cc1c[nH]cn1)C(=O)N[C@@H](CCCCN)C(=O)N[C@@H](Cc1ccccc1)C(=O)N[C@@H](Cc1c[nH]c2ccccc12)C(=O)N[C@@H](Cc1c[nH]c2ccccc12)C(N)=O)NC(=O)[C@@H](N)Cc1c[nH]cn1)C(=O)N[C@@H](Cc1ccccc1)C(=O)N[C@@H](Cc1c[nH]c2ccccc12)C(=O)N[C@@H](Cc1c[nH]c2ccccc12)C(N)=O
6.5 | 5.3 | NCCCC[C@H](NC(=O)[C@H](CSCSC[C@H](NC(=O)[C@@H](N)Cc1c[nH]cn1)C(=O)N[C@@H](CCCCN)C(=O)N[C@@H](Cc1ccccc1)C(=O)N[C@@H](Cc1c[nH]c2ccccc12)C(=O)N[C@@H](Cc1c[nH]c2ccccc12)C(N)=O)NC(=O)[C@@H](N)Cc1c[nH]cn1)C(=O)N[C@@H](Cc1ccccc1)C(=O)N[C@@H](Cc1c[nH]c2ccccc12)C(=O)N[C@@H](Cc1c[nH]c2ccccc12)C(N)=O (I: H-HCKFWW-NH2 / II: H-HCKFWW-NH2; linker I:2-II:2 via CH2)

— ChEMBL document CHEMBL1136830, “Design and synthesis of dimeric HIV-1 integrase inhibitory peptides” (Bioorg Med Chem Lett, 2003)
